In paper PMC7965737 (Bioconjugate chemistry, 2019):
Structures can show the parent of a compound that is named as a salt.

Key:
MDA-MB-468 = experiment: MTT cytotoxicity assay, MDA-MB-468; format: cell-based, Human; conditions: MDA-MB-468 breast cancer cell line, serum-free media, 48 h
How it was run: (§1)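 Cells were seeded at 5×10^3 per well in complete medium. The next day the medium was replaced with serum-free medium containing test compound (0–100 μM) or free doxorubicin (positive control), with untreated cells in serum-free medium as negative control, for 48 h at 37 °C, 5% CO2. MTT (5 mg/mL solution) was then added for 2 h. Formazan was dissolved in 4 mM HCl/0.1% NP40/2-propanol (1:1:1) and read at 570 nm. Viability was taken relative to untreated cells, in triplicate, with the experiment repeated once. IC50 came from a nonlinear fit of normalized data against log concentration.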

MCF-10A = experiment: MTT cytotoxicity assay, MCF-10A; format: cell-based, Human; conditions: non-cancerous cell line MCF-10A, serum-free media, 48 h
How it was run: as §1

COc1cccc2c1C(=O)c1c(O)c3c(c(O)c1C2=O)C[C@@](O)(C(=O)CO)C[C@@H]3O[C@H]1C[C@H](N)[C@H](O)[C@H](C)O1 [Dox, Doxorubicin hydrochloride]
IC50 (MDA-MB-468): 0.35 µM | IC50 (MCF-10A): 0.24 µM
